Laboratory results from ChEMBL document CHEMBL1155347, “Synthesis and antimicrobial activities of novel quinoline derivatives carrying 1,2,4-triazole moiety” (2009).
Converted amounts (≈) assume the structure as drawn.

Key:
Type in all cases: functional
Pseudomonas aeruginosa [1] = experiment: Antibacterial activity against Pseudomonas aeruginosa ATCC 27853 after 16 to 18 hrs by serial plate dilution method
How it was run: (§1)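 Drug serially diluted in Mueller–Hinton broth in tubes, adjusted to pH 5.0 with phosphate buffer. Inoculated with standardized bacterial suspension and incubated 16–18 h at 37 °C. MIC taken as lowest concentration with no visible growth.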

Escherichia coli [2] = experiment: Antibacterial activity against Escherichia coli ATCC 25922 at MIC after 3 to 4 days by agar well diffusion method
Aspergillus fumigatus [3] = experiment: Antifungal activity against Aspergillus fumigatus NCIM 902 at MIC after 3 to 4 days by agar well diffusion method
How it was run: (§2)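 Sabouraud agar (peptone, D-glucose, agar; pH 5.7) seeded with spore suspension made by transferring a loopful of fungus to 3 mL normal saline. Excess decanted, plates dried 1 h at 37 °C. Compounds in DMSO at MIC added to punched wells; DMSO control. Triplicate plates kept 3–4 days at 37 °C.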

Staphylococcus aureus [4] = experiment: Antibacterial activity against Staphylococcus aureus ATCC 25923 at MIC after 3 to 4 days by agar well diffusion method
[5] = tested on: Trichophyton mentagrophytes; experiment: Antifungal activity against recultured Trichophyton mentagrophytes at MIC after 3 to 4 days by agar well diffusion method; how it was run: as §2
Aspergillus fumigatus [6] = experiment: Antifungal activity against Aspergillus fumigatus NCIM 902 by serial plate dilution method
Pseudomonas aeruginosa [7] = experiment: Antibacterial activity against Pseudomonas aeruginosa ATCC 27853 at MIC after 3 to 4 days by agar well diffusion method
Aspergillus flavus [8] = experiment: Antifungal activity against Aspergillus flavus NCIM 524 at MIC after 3 to 4 days by agar well diffusion method; how it was run: as §2
Klebsiella pneumoniae [9] = experiment: Antibacterial activity against recultured Klebsiella pneumoniae after 16 to 18 hrs by serial plate dilution method; how it was run: as §1
Klebsiella pneumoniae [10] = experiment: Antibacterial activity against recultured Klebsiella pneumoniae at MIC after 3 to 4 days by agar well diffusion method
[11] = tested on: Trichophyton mentagrophytes; experiment: Antifungal activity against recultured Trichophyton mentagrophytes by serial plate dilution method
Staphylococcus aureus [12] = experiment: Antibacterial activity against Staphylococcus aureus ATCC 25923 after 16 to 18 hrs by serial plate dilution method; how it was run: as §1
Talaromyces marneffei [13] = experiment: Antifungal activity against recultured Penicillium marneffei at MIC after 3 to 4 days by agar well diffusion method; how it was run: as §2
Escherichia coli [14] = experiment: Antibacterial activity against Escherichia coli ATCC 25922 after 16 to 18 hrs by serial plate dilution method; how it was run: as §1
Talaromyces marneffei [15] = experiment: Antifungal activity against recultured Penicillium marneffei by serial plate dilution method
Aspergillus flavus [16] = experiment: Antifungal activity against Aspergillus flavus NCIM 524 by serial plate dilution method

| Structure (SMILES) | MIC (Pseudomonas aeruginosa [1]) [mg/L] | inhibition zone (IZ) (Escherichia coli [2]) [mm] | inhibition zone (IZ) (Aspergillus fumigatus [3]) [mm] | inhibition zone (IZ) (Staphylococcus aureus [4]) [mm] | inhibition zone (IZ) [5] [mm] | MIC (Aspergillus fumigatus [6]) [mg/L] | inhibition zone (IZ) (Pseudomonas aeruginosa [7]) [mm] | inhibition zone (IZ) (Aspergillus flavus [8]) [mm] | MIC (Klebsiella pneumoniae [9]) [mg/L] | inhibition zone (IZ) (Klebsiella pneumoniae [10]) [mm] | MIC [11] [mg/L] | MIC (Staphylococcus aureus [12]) [mg/L] | inhibition zone (IZ) (Talaromyces marneffei [13]) [mm] | MIC (Escherichia coli [14]) [mg/L] | MIC (Talaromyces marneffei [15]) [mg/L] | MIC (Aspergillus flavus [16]) [mg/L] |
| --- | --- | --- | --- | --- | --- | --- | --- | --- | --- | --- | --- | --- | --- | --- | --- | --- |
| FC(F)(F)c1cccc2c(Cl)c(-c3nnc(S)n3Cc3ccccc3)cnc12 | 50 (≈ 119 µM) | <10 | <10 | <10 | <10 | 50 (≈ 119 µM) | <10 | <10 | 50 (≈ 119 µM) | <10 | 50 (≈ 119 µM) | 50 (≈ 119 µM) | <10 | 50 (≈ 119 µM) | 50 (≈ 119 µM) | 50 (≈ 119 µM) |
| COCCn1c(S)nnc1-c1cnc2c(C(F)(F)F)cccc2c1NC1CCCCC1 | 6.25 (≈ 13.8 µM) | 20 | 16 | 16 | 20 | 6.25 (≈ 13.8 µM) | 16 | 16 | 6.25 (≈ 13.8 µM) | 16 | 6.25 (≈ 13.8 µM) | 6.25 (≈ 13.8 µM) | 16 | 6.25 (≈ 13.8 µM) | 6.25 (≈ 13.8 µM) | 6.25 (≈ 13.8 µM) |
| FC(F)(F)c1cccc2c(N3CCC(N4CCOCC4)CC3)c(-c3nnc(S)n3-c3ccccc3)cnc12 | 6.25 (≈ 11.6 µM) | 20 | 16 | 16 | 20 | 6.25 (≈ 11.6 µM) | 16 | 16 | 6.25 (≈ 11.6 µM) | 16 | 6.25 (≈ 11.6 µM) | 6.25 (≈ 11.6 µM) | 16 | 6.25 (≈ 11.6 µM) | 6.25 (≈ 11.6 µM) | 6.25 (≈ 11.6 µM) |
| Oc1c(-c2nnc(S)n2-c2ccccc2)cnc2c(C(F)(F)F)cccc12 | 6.25 (≈ 16.1 µM) | 20 | 16 | 16 | 20 | 6.25 (≈ 16.1 µM) | 16 | 16 | 6.25 (≈ 16.1 µM) | 16 | 6.25 (≈ 16.1 µM) | 6.25 (≈ 16.1 µM) | 16 | 6.25 (≈ 16.1 µM) | 6.25 (≈ 16.1 µM) | 6.25 (≈ 16.1 µM) |
| FC(F)(F)c1cccc2c(NC3CCCCC3)c(-c3nnc(S)n3-c3ccccc3)cnc12 | 6.25 (≈ 13.3 µM) | 20 | 16 | 16 | 20 | 6.25 (≈ 13.3 µM) | 16 | 16 | 6.25 (≈ 13.3 µM) | 16 | 6.25 (≈ 13.3 µM) | 6.25 (≈ 13.3 µM) | 16 | 6.25 (≈ 13.3 µM) | 6.25 (≈ 13.3 µM) | 6.25 (≈ 13.3 µM) |
| CCN1CCN(c2c(-c3nnc(S)n3CCOC)cnc3c(C(F)(F)F)cccc23)CC1 | 50 (≈ 107 µM) | 20 | <10 | <10 | 20 | 50 (≈ 107 µM) | <10 | <10 | 50 (≈ 107 µM) | <10 | 6.25 (≈ 13.4 µM) | 50 (≈ 107 µM) | <10 | 6.25 (≈ 13.4 µM) | 50 (≈ 107 µM) | 50 (≈ 107 µM) |
| OCCCC1CCN(c2c(-c3nnc(S)n3Cc3ccccc3)cnc3c(C(F)(F)F)cccc23)CC1 | 12.5 (≈ 23.7 µM) | 16 | 10 | 10 | 16 | 12.5 (≈ 23.7 µM) | 10 | 10 | 12.5 (≈ 23.7 µM) | 12 | 12.5 (≈ 23.7 µM) | 12.5 (≈ 23.7 µM) | 10 | 12.5 (≈ 23.7 µM) | 12.5 (≈ 23.7 µM) | 12.5 (≈ 23.7 µM) |
| CC(C)(C)CCNc1c(-c2nnc(S)n2-c2ccccc2)cnc2c(C(F)(F)F)cccc12 | 6.25 (≈ 13.3 µM) | 20 | 16 | 16 | 20 | 6.25 (≈ 13.3 µM) | 16 | 16 | 6.25 (≈ 13.3 µM) | 16 | 6.25 (≈ 13.3 µM) | 6.25 (≈ 13.3 µM) | 16 | 6.25 (≈ 13.3 µM) | 6.25 (≈ 13.3 µM) | 6.25 (≈ 13.3 µM) |
